# Data published in ChEMBL document CHEMBL4732104, “Discovery of bardoxolone derivatives as novel orally active necroptosis inhibitors” (Eur J Med Chem, 2021).
# The source made the active and inactive calls. The calls are words filed in the database; no cut-off is given here.
# Legend:
# Mus musculus [1] = assay: Protection against TNFalpha-induced C57BL/6J mouse model of systemic inflammatory response syndrome assessed as survival at 20 mg/kg, ig administered via gavage 2 hrs prior to TNFalpha stimulation and measured after 10 to 60 mins relative to control; type: functional; settings: po, time 2-3 hrs
# Summary of the method: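 Female C57BL/6 J mice, 6–8 weeks, fasted overnight, n=11 per group. Compound suspended in 0.5% CMC-Na, by oral gavage 2 h before mTNF-α 250 µg/kg i.v.; z-VAD-fmk 200 µg i.p. 15 min before and 75 µg 1 h after TNF. Survival and body temperature monitored.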
# HT-29 [2] = assay: Protection against TNFalpha/cycloheximide (TC)-induced apoptosis in human HT-29 cells assessed as increase in cell viability at 0.25 to 5 uM measured after 24 hrs by celltiter-glo luminescent cell viability assay; type: functional, cell-based; settings: dose 0.25-5 µM
# Summary of the method: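 HT-29 cells treated with agent across concentrations, then TNF-α and cycloheximide (TC) for 24 h. CellTiter-Glo luminescent viability, mean ± S.D. from three independent experiments.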
# [3] = biological target: T1, Heat shock protein HSP90 (Homo sapiens) (UniProt P07900+P08238); assay: Inhibition of HSP90 in TNFalpha/SM-164/Z-VAD-fmk (TSZ)-induced human HT-29 cells assessed as reduction in RIPK1-RIPK3 necrosome formation at 10 uM measured after 6 hrs by Western blot analysis; type: cell-based
# Summary of the method: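 HT-29 cells given agent (10 μM) or DMSO for 6 h under TSZ. Lysed in NP-40 buffer with PMSF, protease inhibitors, β-glycerophosphate, NaF and Na3VO4. Anti-RIPK1 immunoprecipitation overnight at 4 °C, protein A/G capture overnight. Eluates boiled in SDS buffer and resolved on 10% gels for immunoblot.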
# Rattus norvegicus [4] = assay: Neuroprotective activity in middle cerebral artery occlusion-induced Sprague-Dawley rat model of ischemia-reperfusion injury assessed as neurological deficit score at 100 mg/kg (reference value: 3.71 +/- 0.45); type: functional
# [5] = biological target: T1, Heat shock protein HSP90 (Homo sapiens); assay: Inhibition of HSP90 in TNFalpha/SM-164/Z-VAD-fmk (TSZ)-induced human HT-29 cells assessed as reduction in RIPK1 expression at 10 uM preincubated for 30 mins followed by TSZ stimulation and measured after 2 to 6 hrs by Western blot analysis; type: cell-based; settings: time 2-6.5 hrs
# Summary of the method: (§1)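 HT-29 cells pretreated 30 min with agent (10 μM), then TSZ for the indicated times. Lysed in RIPA with protease and phosphatase inhibitors, BCA quantified. 30 μg protein run on SDS-PAGE and blotted to PVDF. Blocked in 5% BSA, primary antibodies 1:1000 overnight at 4 °C, secondary 1:8000 for 1 h at room temperature.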
# Mus musculus [6] = assay: Protection against TNFalpha-induced C57BL/6J mouse model of systemic inflammatory response syndrome assessed as reduction in IL1beta level at 20 mg/kg, ig administered via gavage 2 hrs prior to TNFalpha stimulation and measured after 6 hrs by ELISA; type: functional, organism-based; settings: time 8.0 hrs
# Summary of the method: (§2)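 Female C57BL/6J mice, 6–8 weeks, fasted overnight, n=11 per group. Agent suspended in 0.5% CMC-Na, given by oral gavage 2 h before i.v. mTNF-α (250 µg/kg in PBS). z-VAD-fmk i.p. 200 µg 15 min before and 75 µg 1 h after. Serum IL-1β and IL-6 measured by ELISA at 6 h.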
# HT-29 [7] = assay: Anti-necroptotic activity in human HT-29 cells assessed as inhibition of TNFalpha/SM-164/Z-VAD-fmk (TSZ)-induced necroptosis by measuring increase in cell viability at 10 uM measured after 12 hrs in presence of MLKL inhibitor NSA by celltiter-glo luminescent cell viability assay; type: functional, cell-based
# Summary of the method: (§3)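 HT-29 cells exposed to test agent combined with a second necroptosis inhibitor, then stimulated with TSZ for 12 h to assess synergy. Viability read by CellTiter-Glo luminescence.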
# [8] = biological target: T1, Heat shock protein HSP90 (Homo sapiens); assay: Inhibition of HSP90 in TNFalpha/SM-164/Z-VAD-fmk (TSZ)-induced human HT-29 cells assessed as reduction in EGFR expression at 10 uM by Western blot analysis; type: cell-based; settings: time 0.5-6 hrs
# [9] = biological target: T1, Heat shock protein HSP90 (Homo sapiens); assay: Inhibition of HSP90 in TNFalpha/SM-164/Z-VAD-fmk (TSZ)-induced human HT-29 cells assessed as reduction in RIPK3 expression at 10 uM preincubated for 30 mins followed by TSZ stimulation and measured after 2 to 6 hrs by Western blot analysis; type: cell-based; settings: time 2-6.5 hrs; summary of the method: as §1
# HT-29 [10] = assay: Anti-necroptotic activity in human HT-29 cells assessed as inhibition of TNFalpha/SM-164/Z-VAD-fmk (TSZ)-induced necroptosis by measuring increase in cell viability at 10 uM measured after 12 hrs in presence of RIPK3 inhibitor SZM630 by celltiter-glo luminescent cell viability assay; type: functional, cell-based; summary of the method: as §3
# HT-29 [11] = assay: Anti-necroptotic activity in human HT-29 cells assessed as inhibition of TNFalpha/SM-164/Z-VAD-fmk (TSZ)-induced necroptosis by measuring increase in cell viability measured after 12 hrs by celltiter-glo luminescent cell viability assay; type: functional, cell-based
# Summary of the method: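 HT-29 cells pretreated with test agent across a concentration range, then TNF-α (20 ng/mL), Smac mimetic (10 nM) and z-VAD-fmk (20 μM) for 12–16 h. CellTiter-Glo viability. EC50 ± SD from at least three independent experiments.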
# HT-29 [12] = assay: Protection against TNFalpha/SM-164 (TS)-induced apoptosis in human HT-29 cells assessed as increase in cell viability at 0.5 to 10 uM measured after 20 hrs by celltiter-glo luminescent cell viability assay; type: functional, cell-based; settings: dose 0.5-10 µM
# Summary of the method: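 HT-29 cells exposed to agent across concentrations, then TNF-α and Smac mimetic (TS) for 20 h. CellTiter-Glo viability, mean ± S.D. of three independent experiments.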
# [13] = biological target: T1, Heat shock protein HSP90 (Homo sapiens); assay: Inhibition of HSP90 in TNFalpha/SM-164/Z-VAD-fmk (TSZ)-induced human HT-29 cells assessed as reduction in MLKL expression at 10 uM preincubated for 30 mins followed by TSZ stimulation and measured after 2 to 6 hrs by Western blot analysis; type: cell-based; settings: time 2-6.5 hrs; summary of the method: as §1
# Rattus norvegicus [14] = assay: Neuroprotective activity in middle cerebral artery occlusion-induced Sprague-Dawley rat model of ischemia-reperfusion injury assessed as reduction in cerebral infarct volume at 100 mg/kg by TTC staining based microscopic analysis relative to control; type: functional; design: scale not given: the % may be the effect or the level left
# Summary of the method: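 Rats: left MCA blocked by monofilament via internal carotid under chloral hydrate (300 mg/kg i.p.), 2 h occlusion, 24 h reperfusion. Groups sham, vehicle, compound 100 mg/kg, nimodipine 1 mg/kg given orally beforehand. Brains cut in 2 mm coronal slices, TTC-stained; unstained area as percent of whole brain area; n = 6.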
# Mus musculus [15] = assay: Protection against TNFalpha-induced C57BL/6J mouse model of systemic inflammatory response syndrome assessed as reduction in IL6 level at 20 mg/kg, ig administered via gavage 2 hrs prior to TNFalpha stimulation and measured after 6 hrs by ELISA; type: functional, organism-based; settings: time 8.0 hrs; summary of the method: as §2
smiles,measurement,setting,value
CC1(C)CC[C@]2(C(=O)n3cnc(-c4cccnc4)c3)CC[C@]3(C)[C@H](C(=O)C=C4[C@@]5(C)C=C(C#N)C(=O)C(C)(C)[C@@H]5CC[C@]43C)[C@@H]2C1,survival at 20 mg/kg,Mus musculus [1],100%
same,Activity,HT-29 [2],Active
same,inhibition,[3],Active
same,Activity,Rattus norvegicus [4],2.72
same,inhibition,[5],Active
same,Activity,Mus musculus [6],Active
same,inhibition,HT-29 [7],Active
same,inhibition,[8],Dose-dependent effect
same,inhibition,[9],Active
same,inhibition,HT-29 [10],Active
same,inhibition,HT-29 [11],Dose-dependent effect
same,EC50,"HT-29 [11]; HT-29, 12 h",310 nM
same,Activity,HT-29 [12],Active
same,inhibition,[13],Active
same,Activity,Rattus norvegicus [14],22.8%
same,Activity,Mus musculus [15],Active
